According to ChEMBL document CHEMBL4706730, “A Set of Highly Sensitive Sirtuin Fluorescence Probes for Screening Small-Molecular Sirtuin Defatty-Acylase Inhibitors” (ACS Med Chem Lett, 2021):
Numbered stars: 1 amine (or outer) side, 2 acyl side, 3 side chain; on linkers, the order of the positions; unused ones are H or OH. Square brackets hold non-standard residues; d marks the D form. Peptide text beside a SMILES is read from it. * marks the point of attachment. X1 = O=C(O)c1cc(NC(=S)*)ccc1-c1c2ccc(=O)cc-2oc2cc(O)ccc12; X2 = CN(CCC(=O)*)c1ccc(/N=N/c2ccc([N+](=O)[O-])cc2)cc1; Achc(trans-4) = O=C([C@H]1CC[C@H](N[*:1])CC1)[*:2]; X3 = CN(C)c1ccc(/N=N/c2ccc(CCC(=O)*)cc2)cc1

Experiments:
[1] = biological target: NAD-dependent protein deacylase sirtuin-5, mitochondrial (Homo sapiens) (UniProt Q9NXA8); test: Binding affinity to SIRT5 (unknown origin) assessed as increase in fluorescence intensity at 2.5 uM measured at 5 mins interval for 1 hr in presence of NAD+ by fluorometric method relative to control
Chain of NAD-dependent protein deacylase sirtuin-5, mitochondrial (Homo sapiens) (Q9NXA8 37-310 limits assumed): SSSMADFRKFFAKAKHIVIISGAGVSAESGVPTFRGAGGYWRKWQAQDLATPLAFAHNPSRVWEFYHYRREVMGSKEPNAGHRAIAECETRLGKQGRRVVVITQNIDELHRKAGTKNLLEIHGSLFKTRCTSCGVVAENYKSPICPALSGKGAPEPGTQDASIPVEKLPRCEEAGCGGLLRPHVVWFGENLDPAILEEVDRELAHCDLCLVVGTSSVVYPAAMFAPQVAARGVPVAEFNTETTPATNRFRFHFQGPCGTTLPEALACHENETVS
Procedure, shortened: (§1)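 Each FITC/quencher FRET peptide probe was incubated with recombinant SIRT1–7 in 96-well half-area plates at 37 °C for 1 h. The fluorescence increase is reported as a fold change, SIRT(+) signal over SIRT(−) signal, after 1 h.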

[2] = biological target: T1, NAD-dependent protein deacetylase sirtuin-1 (Homo sapiens) (UniProt Q96EB6); test: Binding affinity to SIRT1 (unknown origin) assessed as increase in fluorescence intensity at 2.5 uM measured at 5 mins interval for 1 hr in presence of NAD+ by fluorometric method relative to control; procedure, shortened: as §1
T1 sequence (whole entry): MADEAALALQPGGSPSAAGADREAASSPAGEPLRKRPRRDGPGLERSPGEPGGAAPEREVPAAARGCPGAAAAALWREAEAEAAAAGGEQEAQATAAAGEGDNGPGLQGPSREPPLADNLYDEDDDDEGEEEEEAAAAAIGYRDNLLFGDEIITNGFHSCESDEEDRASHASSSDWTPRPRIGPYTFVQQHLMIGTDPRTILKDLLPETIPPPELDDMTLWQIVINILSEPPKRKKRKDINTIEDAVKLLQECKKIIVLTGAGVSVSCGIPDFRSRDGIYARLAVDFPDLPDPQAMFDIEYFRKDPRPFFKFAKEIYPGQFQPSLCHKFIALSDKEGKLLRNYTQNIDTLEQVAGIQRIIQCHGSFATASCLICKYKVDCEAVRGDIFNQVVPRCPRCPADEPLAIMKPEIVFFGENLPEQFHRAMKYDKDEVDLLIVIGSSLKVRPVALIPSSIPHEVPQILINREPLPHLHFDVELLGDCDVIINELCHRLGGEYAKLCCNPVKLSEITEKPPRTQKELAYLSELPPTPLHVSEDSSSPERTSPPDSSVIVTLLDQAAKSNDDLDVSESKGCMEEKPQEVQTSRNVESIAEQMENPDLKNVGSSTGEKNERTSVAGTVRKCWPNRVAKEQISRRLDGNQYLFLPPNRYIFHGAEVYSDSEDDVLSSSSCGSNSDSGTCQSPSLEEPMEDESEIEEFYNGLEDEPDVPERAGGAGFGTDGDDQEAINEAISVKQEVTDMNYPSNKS

[3] = biological target: NAD-dependent protein deacylase sirtuin-6 (Homo sapiens) (UniProt Q8N6T7); test: Binding affinity to SIRT6 (unknown origin) assessed as increase in fluorescence intensity at 2.5 uM measured at 5 mins interval for 1 hr in presence of NAD+ by fluorometric method relative to control; procedure, shortened: as §1
Chain of NAD-dependent protein deacylase sirtuin-6 (Homo sapiens) (Q8N6T7 whole entry): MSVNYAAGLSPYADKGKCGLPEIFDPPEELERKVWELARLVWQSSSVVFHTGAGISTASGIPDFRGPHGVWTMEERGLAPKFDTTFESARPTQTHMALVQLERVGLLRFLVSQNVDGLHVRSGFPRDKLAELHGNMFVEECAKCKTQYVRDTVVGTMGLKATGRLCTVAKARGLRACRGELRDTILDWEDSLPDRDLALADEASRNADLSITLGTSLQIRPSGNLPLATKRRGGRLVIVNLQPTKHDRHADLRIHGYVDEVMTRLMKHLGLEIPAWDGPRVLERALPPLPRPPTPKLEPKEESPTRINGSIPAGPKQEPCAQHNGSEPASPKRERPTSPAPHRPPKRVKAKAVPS

[4] = biological target: T2, NAD-dependent protein lipoamidase sirtuin-4, mitochondrial (Homo sapiens) (UniProt Q9Y6E7); test: Binding affinity to SIRT4 (unknown origin) assessed as increase in fluorescence intensity at 2.5 uM measured at 5 mins interval for 1 hr in presence of NAD+ by fluorometric method relative to control; procedure, shortened: as §1
T2 sequence (whole entry): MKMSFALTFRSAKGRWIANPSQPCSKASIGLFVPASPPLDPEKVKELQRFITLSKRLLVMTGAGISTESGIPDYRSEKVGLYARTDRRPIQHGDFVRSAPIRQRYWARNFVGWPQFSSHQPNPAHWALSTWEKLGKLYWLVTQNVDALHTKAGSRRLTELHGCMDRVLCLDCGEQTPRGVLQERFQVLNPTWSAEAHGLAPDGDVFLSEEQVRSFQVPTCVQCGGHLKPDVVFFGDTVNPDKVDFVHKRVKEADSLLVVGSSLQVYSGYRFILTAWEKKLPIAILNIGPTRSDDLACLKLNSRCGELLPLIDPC

[5] = biological target: T3, NAD-dependent protein deacetylase sirtuin-2 (Homo sapiens) (UniProt Q8IXJ6); test: Binding affinity to SIRT2 (unknown origin) assessed as increase in fluorescence intensity at 2.5 uM measured at 5 mins interval for 1 hr in presence of NAD+ by fluorometric method relative to control; procedure, shortened: as §1
T3 sequence (whole entry): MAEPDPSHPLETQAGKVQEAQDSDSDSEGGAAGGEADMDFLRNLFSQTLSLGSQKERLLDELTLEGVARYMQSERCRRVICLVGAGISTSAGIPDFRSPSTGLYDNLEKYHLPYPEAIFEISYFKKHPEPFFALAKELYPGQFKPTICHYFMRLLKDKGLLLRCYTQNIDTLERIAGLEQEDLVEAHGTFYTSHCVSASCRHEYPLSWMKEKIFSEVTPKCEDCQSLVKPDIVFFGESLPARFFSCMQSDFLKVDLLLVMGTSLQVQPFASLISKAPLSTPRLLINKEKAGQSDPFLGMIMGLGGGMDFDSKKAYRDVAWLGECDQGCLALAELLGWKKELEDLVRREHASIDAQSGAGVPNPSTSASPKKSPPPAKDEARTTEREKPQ

[6] = biological target: T4, NAD-dependent protein deacetylase sirtuin-7 (Homo sapiens) (UniProt Q9NRC8); test: Binding affinity to SIRT7 (unknown origin) assessed as increase in fluorescence intensity at 2.5 uM measured at 5 mins interval for 1 hr in presence of NAD+ by fluorometric method relative to control; procedure, shortened: as §1
T4 sequence (whole entry): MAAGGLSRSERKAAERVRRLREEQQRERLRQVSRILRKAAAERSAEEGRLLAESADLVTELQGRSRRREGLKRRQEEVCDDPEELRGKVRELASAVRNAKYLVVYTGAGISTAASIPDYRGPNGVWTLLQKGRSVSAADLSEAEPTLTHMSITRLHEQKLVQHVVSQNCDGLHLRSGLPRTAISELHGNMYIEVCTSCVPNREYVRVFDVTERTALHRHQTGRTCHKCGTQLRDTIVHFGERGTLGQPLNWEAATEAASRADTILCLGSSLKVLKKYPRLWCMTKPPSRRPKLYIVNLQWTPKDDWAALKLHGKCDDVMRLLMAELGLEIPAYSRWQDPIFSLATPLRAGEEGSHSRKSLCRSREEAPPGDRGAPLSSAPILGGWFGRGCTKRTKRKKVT

[7] = biological target: T5, NAD-dependent protein deacetylase sirtuin-3, mitochondrial (Homo sapiens) (UniProt Q9NTG7); test: Binding affinity to SIRT3 (unknown origin) assessed as increase in fluorescence intensity at 2.5 uM measured at 5 mins interval for 1 hr in presence of NAD+ by fluorometric method relative to control; procedure, shortened: as §1
T5 sequence (whole entry): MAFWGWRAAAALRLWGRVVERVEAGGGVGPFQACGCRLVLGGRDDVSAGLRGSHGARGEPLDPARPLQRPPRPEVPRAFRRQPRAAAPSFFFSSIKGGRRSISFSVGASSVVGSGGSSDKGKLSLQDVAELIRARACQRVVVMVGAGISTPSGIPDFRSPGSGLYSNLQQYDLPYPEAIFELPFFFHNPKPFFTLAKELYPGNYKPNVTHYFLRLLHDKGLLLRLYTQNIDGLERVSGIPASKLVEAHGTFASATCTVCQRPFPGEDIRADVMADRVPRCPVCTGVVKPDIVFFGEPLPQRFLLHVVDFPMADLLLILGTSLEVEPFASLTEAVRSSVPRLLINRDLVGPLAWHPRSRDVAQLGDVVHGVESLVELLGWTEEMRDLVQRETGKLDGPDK

Structure (SMILES)	fold change (FC) [1]	fold change (FC) [2]	fold change (FC) [3]	fold change (FC) [4]	fold change (FC) [5]	fold change (FC) [6]	fold change (FC) [7]
C[C@H](NC(=O)[C@@H](NC(=O)[C@H](CCC(N)=O)NC(=O)[C@H]1CC[C@H](NC(=S)Nc2ccc(-c3c4ccc(=O)cc-4oc4cc(O)ccc34)c(C(=O)O)c2)CC1)[C@@H](C)O)C(=O)N[C@@H](CCCNC(=N)N)C(=O)N[C@@H](CCCCNC(=O)CCN(C)c1ccc(/N=N/c2ccc([N+](=O)[O-])cc2)cc1)C(=O)N[C@@H](CO)C(=O)N[C@H](C(=O)NCC(=O)NCC(=O)O)[C@@H](C)O	1.07	6.06	9.38	1.2	4.06	1.04	
CC[C@H](C)[C@H](NC(=O)[C@H](CCCNC(=N)N)NC(=O)[C@H](Cc1ccc(O)cc1)NC(=O)[C@H](CC(=O)O)NC(=O)[C@H]1CC[C@H](NC(=S)Nc2ccc(-c3c4ccc(=O)cc-4oc4cc(O)ccc34)c(C(=O)O)c2)CC1)C(=O)N[C@@H](CCCCNC(=O)CCc1ccc(/N=N/c2ccc(N(C)C)cc2)cc1)C(=O)N[C@@H](CCCNC(=N)N)C(=O)N[C@@H](Cc1ccc(O)cc1)C(=O)N[C@@H](Cc1c[nH]cn1)C(=O)N[C@H](C(N)=O)[C@@H](C)O (X1-[Achc(trans-4)]DYRIK(X3)RYHT-NH2)	1.09	4.76	1.05	1.11	1.92	1.01	1.96
CC[C@H](C)[C@H](NC(=O)[C@H](CCCNC(=N)N)NC(=O)[C@H](Cc1ccccc1)NC(=O)[C@H](CC(N)=O)NC(=O)[C@H]1CC[C@H](NC(=S)Nc2ccc(-c3c4ccc(=O)cc-4oc4cc(O)ccc34)c(C(=O)O)c2)CC1)C(=O)N[C@@H](CCCCNC(=O)CCc1ccc(/N=N/c2ccc(N(C)C)cc2)cc1)C(=O)N[C@@H](CCCNC(=N)N)C(=O)N[C@@H](Cc1ccc(O)cc1)C(=O)N[C@@H](CO)C(=O)N[C@@H](CC(N)=O)C(N)=O (X1-[Achc(trans-4)]NFRIK(X3)RYSN-NH2)	1.11	4.79	1.07	1.14	1.85	1.04	1.92
C[C@H](NC(=O)[C@@H]1CCCN1C(=O)[C@H](C)NC(=O)[C@H]1CC[C@H](NC(=S)Nc2ccc(-c3c4ccc(=O)cc-4oc4cc(O)ccc34)c(C(=O)O)c2)CC1)C(=O)N1CCC[C@H]1C(=O)N[C@@H](CCCCNC(=O)CCN(C)c1ccc(/N=N/c2ccc([N+](=O)[O-])cc2)cc1)C(=O)N[C@@H](CCCCN)C(=O)NCC(=O)N[C@@H](CO)C(=O)N[C@@H](CCCCN)C(N)=O (X1-[Achc(trans-4)]APAPK(X2)KGSK-NH2)	0.99	5	3.51	1.18	3.83	1.01	12.3
CC(=O)N[C@@H](CCC(N)=O)C(=O)N[C@H](C(=O)N[C@@H](C)C(=O)N[C@@H](CCCNC(=N)N)C(=O)N[C@@H](CCCCNC(=O)CCc1ccc(/N=N/c2ccc(N(C)C)cc2)cc1)C(=O)N[C@@H](CO)C(=O)N[C@H](C(=O)NCC(=O)NCC(=O)NCCCNC(=S)Nc1ccc(-c2c3ccc(=O)cc-3oc3cc(O)ccc23)c(C(=O)O)c1)[C@@H](C)O)[C@@H](C)O	1.08	13.8	3.6	1.03	5.89	1.04	

Other lines, results leading:

fold change (FC) [1]	fold change (FC) [2]	fold change (FC) [3]	fold change (FC) [4]	fold change (FC) [5]	fold change (FC) [6]	fold change (FC) [7]	Structure (SMILES)
1.07	14.7	2.55	1.04	10.3	1.09		C[C@H](NC(=O)CNC(=O)CNC(=O)[C@H](CCCCN)NC(=O)[C@H]1CC[C@H](NC(=S)Nc2ccc(-c3c4ccc(=O)cc-4oc4cc(O)ccc34)c(C(=O)O)c2)CC1)C(=O)N[C@@H](CCCCNC(=O)CCN(C)c1ccc(/N=N/c2ccc([N+](=O)[O-])cc2)cc1)C(=O)N[C@@H](CCCNC(=N)N)C(=O)N[C@@H](Cc1c[nH]cn1)C(=O)N[C@@H](CCCNC(=N)N)C(=O)N[C@@H](CCCCN)C(N)=O
1.03	10.9	1.05	0.92	4.72	1.01	5.45	C[C@H](NC(=O)CNC(=O)CNC(=O)[C@H]1CC[C@H](NC(=S)Nc2ccc(-c3c4ccc(=O)cc-4oc4cc(O)ccc34)c(C(=O)O)c2)CC1)C(=O)N[C@@H](CCCCNC(=O)CCc1ccc(/N=N/c2ccc(N(C)C)cc2)cc1)C(=O)N[C@@H](CCCNC(=N)N)C(=O)N[C@@H](Cc1c[nH]cn1)C(=O)N[C@@H](CCCNC(=N)N)C(N)=O
1.07	12	1.33	0.93	5.45	1.03		C[C@H](NC(=O)CNC(=O)CNC(=O)[C@H](CCCCN)NC(=O)[C@H]1CC[C@H](NC(=S)Nc2ccc(-c3c4ccc(=O)cc-4oc4cc(O)ccc34)c(C(=O)O)c2)CC1)C(=O)N[C@@H](CCCCNC(=O)CCc1ccc(/N=N/c2ccc(N(C)C)cc2)cc1)C(=O)N[C@@H](CCCNC(=N)N)C(=O)N[C@@H](Cc1c[nH]cn1)C(=O)N[C@@H](CCCNC(=N)N)C(=O)N[C@@H](CCCCN)C(N)=O
